The values below come from PubChem BioAssay AID652191 (Vanderbilt Specialized Chemistry Center, 2013).

Activity calls are given as the source filed them. How the calls were made is not given here.

As usually defined, the Ki is the dissociation constant of the complex between target and ligand, obtained from inhibition or displacement.

Chain of Metabotropic glutamate receptor 5 (Rattus norvegicus) (P31424 whole entry, looked up): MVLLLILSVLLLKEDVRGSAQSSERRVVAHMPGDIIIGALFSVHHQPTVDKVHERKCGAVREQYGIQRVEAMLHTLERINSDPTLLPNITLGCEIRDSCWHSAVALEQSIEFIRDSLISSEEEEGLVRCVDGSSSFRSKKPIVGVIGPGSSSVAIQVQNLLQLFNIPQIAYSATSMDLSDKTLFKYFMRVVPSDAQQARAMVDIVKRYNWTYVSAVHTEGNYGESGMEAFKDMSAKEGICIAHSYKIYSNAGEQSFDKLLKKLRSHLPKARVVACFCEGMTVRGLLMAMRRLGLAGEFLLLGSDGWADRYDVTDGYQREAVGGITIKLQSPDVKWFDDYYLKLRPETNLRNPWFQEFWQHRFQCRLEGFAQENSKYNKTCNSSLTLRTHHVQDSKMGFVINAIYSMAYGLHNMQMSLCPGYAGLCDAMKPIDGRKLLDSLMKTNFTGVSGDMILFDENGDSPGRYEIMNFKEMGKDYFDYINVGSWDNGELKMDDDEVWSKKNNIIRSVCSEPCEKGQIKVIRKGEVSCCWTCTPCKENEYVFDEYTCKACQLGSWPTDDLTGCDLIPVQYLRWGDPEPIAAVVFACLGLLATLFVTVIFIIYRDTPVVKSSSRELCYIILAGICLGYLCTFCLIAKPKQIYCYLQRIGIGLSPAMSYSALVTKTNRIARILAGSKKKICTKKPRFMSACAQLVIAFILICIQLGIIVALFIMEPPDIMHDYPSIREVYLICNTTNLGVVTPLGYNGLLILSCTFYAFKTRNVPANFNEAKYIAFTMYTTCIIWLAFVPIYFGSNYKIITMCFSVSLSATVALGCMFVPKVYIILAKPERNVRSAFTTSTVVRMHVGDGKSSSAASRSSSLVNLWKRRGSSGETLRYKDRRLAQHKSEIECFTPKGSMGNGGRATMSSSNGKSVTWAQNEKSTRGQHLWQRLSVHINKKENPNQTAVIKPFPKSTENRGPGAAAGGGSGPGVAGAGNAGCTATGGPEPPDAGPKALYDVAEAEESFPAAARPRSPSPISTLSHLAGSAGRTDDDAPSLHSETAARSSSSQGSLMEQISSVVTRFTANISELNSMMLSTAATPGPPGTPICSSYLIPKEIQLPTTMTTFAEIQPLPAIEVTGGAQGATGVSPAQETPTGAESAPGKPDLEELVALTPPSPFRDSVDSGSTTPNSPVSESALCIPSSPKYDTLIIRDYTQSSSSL

The assay concerns the target Metabotropic glutamate receptor 5 (Rattus norvegicus) (UniProt P31424). In words: mGlu5 allosteric site binders, biochemical, rat, HEK293A membranes, three-point Ki (AID 652191). The note with it: rmGlu5 HEK293A membranes, [3H]methoxyPEPy displacement. An outline of the steps: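 Test system: membranes from HEK293A cells with stable rat mGlu5 expression. Quantity: 50 µg membranes per well. Buffer or medium: HBSS with HEPES and probenecid, pH 7.4. Schedule: 1 h at room temperature. Reagent: 2 nM [3H]methoxyPEPy. Detection: Filter-bound radioactivity by scintillation counting. Measure: radioligand displacement by compound.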
For `O=C(c1ccc(C#Cc2cccc(F)c2)cn1)N1CC(O)(c2ccccc2)C1`, the Ki entry was “inactive”. Regarding `O=C(c1ccc(C#Cc2cccc(F)c2)cn1)N1CCOCC1`, the Ki is 70 nM. On to `CNC(=O)c1ccc(C#Cc2cccc(F)c2)cn1`, for which the Ki entry is “inactive”. `CC1CCN1C(=O)c1ccc(C#Cc2cccc(F)c2)cn1` (stereo not drawn): the Ki was 4.83 nM.

As for `O=C(c1ccc(C#Cc2cccc(F)c2)cn1)N1CCC(F)(F)CC1`, the Ki is 4.42 nM. For `O=C(c1ccc(C#Cc2cccc(F)c2)cc1)N1CCOCC1`, the Ki entry is “inactive”.

Take `O=C(c1ccc(C#Cc2cccc(F)c2)cn1)N1CCCC1`: the Ki is 20 nM. For `CNC(=O)c1ccc(C#Cc2cccc(F)c2)cc1`, the Ki entry was “inactive”.

For the compound `O=C(c1ccc(C#Cc2cccc(F)c2)cn1)N1CC(F)C1`, the Ki was 70 nM. Regarding `O=C(c1ccc(C#Cc2cccc(F)c2)cn1)N1CCCCC1`, the inhibitory constant (Ki) was 10 nM. `O=C(c1ccc(C#Cc2cccc(F)c2)cc1)N1CCC1`: the inhibition constant (Ki) is 40 nM. Next, `O=C(c1ccc(C#Cc2cccc(F)c2)cn1)N1CCC(F)(F)C1`: 10 nM; `O=C(c1ccc(C#Cc2cccc(F)c2)cn1)N1CCC(O)CC1`: “inactive”; `O=C(c1ccc(C#Cc2cccc(F)c2)nc1)N1CCC1`: “inactive”. Turning to `O=C(c1ccc(C#Cc2cccc(F)c2)cn1)N1CCC1`, the Ki was 40 nM. As for `O=C(c1ccc(C#Cc2cccc(F)c2)nc1)N1CCOCC1`, the Ki result is “inactive”. For `O=C(c1ccc(C#Cc2cccc(F)c2)cn1)N1CCCCCC1`, the inhibitory constant (Ki) is 3.82 nM.

In the case of `O=C(c1ccc(C#Cc2cccc(F)c2)cn1)N1CC2CC2C1` (stereo not drawn), the Ki is 10 nM.
